# From PubChem BioAssay
# A selection: hits, their analogues and other compounds. The true share with any hit is near 1.4%.
# CAL PDZ FP-1: blocks peptide binding to human CAL PDZ domain; purified CAL PDZ, TMR-peptide fluorescence polarization, 1 h; inhibition, % at 20 µM; AID 504414; 330,000 tested, 0.02% active;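 active = highest replicate inhibition of at least 40%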;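 also: plate controls were DMSO neutral control wells for no effect and unlabeled competitor peptide control wells for full effect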
#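 Assay system – tagged CAL PDZ protein CerCALP, purified · Timing – 1 h at RT · Compound – single point, 20 µM · Measured by – fluorescence polarization from S- and P-plane intensities, G-factor corrected · Evaluation – inhibition from polarization loss · Probe or stimulus – TMR reporter peptide T*-PRC34 · Buffer or medium – pH 7.4 phosphate-saline buffer, reducing agent, detergent, IgG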
# ARNT-TACC3 inh: ARNT/TACC3 interaction disruption; AlphaScreen His-ARNT PAS-B/GST-TACC3 binding, luminescence; TACC3 fragment carries E629A point mutation; inhibition, % at 9.99 µM; 390,000 tested, 0.66% active; AID 623870;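 active = mean inhibition of replicates at least 50% and at least half of replicates each reaching 50%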;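 also: 0% = complete ARNT plus TACC3 wells and 100% = ARNT alone without TACC3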
# CAL PDZ FP-2: blocks peptide binding to the human CAL PDZ domain; 300,000 tested, 0.92% active; inhibition, % at 24.9 µM; AID 602252; purified CAL PDZ, TMR-peptide fluorescence polarization, 1 h; Q9HD26;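 active = mean inhibition of at least 30% with at least half of replicates also reaching 30%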;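 also: 0% = DMSO neutral control and 100% = excess unlabeled competitor peptide PRC23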
# DYRK1A inh: blocks rat Dyrk1A kinase activity; Q63470; ADP-Glo luminescence, NFATc1 peptide; inhibition, % at 12.5 µM; 310,000 tested, 0.43% active; in the data active = inhibition above about 50%;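 also: plate controls were vehicle with enzyme for no effect and no enzyme for full effect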
# * hit, by the source's call; nt = not tested or not shown; + = active, no number.
SMILES,CAL PDZ FP-1,ARNT-TACC3 inh,CAL PDZ FP-2,DYRK1A inh
CC(C)C#Cc1cnc2c(c1)C(=O)N([C@H](C)CO)C[C@H](C)[C@H](CN(C)Cc1cccc(F)c1)O2,nt,-4.2,nt,nt
COc1ccc(-c2ccnc3[nH]n(-c4ccccc4)c(=O)c23)cc1,-1.0,-6.4,59.7*,-5.2
Nc1c(Cl)ncnc1N/N=C/c1ccc2ccccc2n1,-1.3,64.3*,2.2,2.7
Cc1cc(SCc2ccc(Cl)cc2)nc(=O)[nH]1,-1.1,-0.7,-3.6,-2.8
COc1ccccc1NC(=O)N1C[C@H]2[C@@H](c3ccccc31)[C@H](CO)N2Cc1ccccc1F,nt,7.6,nt,nt
Cc1noc(C)c1NC(=O)N(C)C[C@H]1Oc2c(NC(=O)Nc3ccc(F)cc3)cccc2C(=O)N([C@@H](C)CO)C[C@@H]1C,nt,-8.9,nt,nt
Cc1onc(-c2ccccc2)c1C(=O)Nc1ccon1,0.3,-2.2,1.1,4.4
O=C1NCCCCC1NS(=O)(=O)c1ccc(F)c(F)c1 (configuration not stated),-0.7,4.9,110.1*,-1.2
Cc1ccc(C(=O)NC(=S)NNC(=O)CCN2CCOCC2)cc1,-2.3,39.6*,-4.9,-3.5
C[C@H]1CN([C@@H](C)CO)S(=O)(=O)c2ccc(-c3ccc(C#N)cc3)cc2O[C@H]1CN(C)Cc1ccccn1,nt,-4.3,nt,nt
CCOP(=O)(/C(C#N)=C(/O)c1ccccc1)c1ccccc1 (configuration not stated),-0.3,-7.3,122.5*,-7.3
Nc1c(N2CCOCC2)cc(Cl)c2nonc12,-1.1,15.6,-3.0,-14.7
O=C(NCCN1CCOCC1)C(=O)NCC1OCCN1S(=O)(=O)c1ccc(F)cc1 (configuration not stated),2.9,30.9,83.0*,-5.8
COCCNC(=O)C[C@H]1CC[C@H]2[C@H](COc3ccc(NC(=O)C4CCCC4)cc3C(=O)N2C)O1,nt,-8.9,nt,nt
CCc1ccc(CN(C)Cc2nc(COc3ccccc3)no2)nc1,-0.1,-5.2,49.2*,nt
CCN(C(=O)CCCC(=O)N(CC)c1ccccc1)c1ccccc1,-1.4,-3.6,63.2*,0.1
O=C(N/C(=C\c1ccc(Cl)cc1)C(=O)N1CCCCC1)c1ccco1,-1.4,nt,82.3*,1.8
COc1ccccc1OCC(=O)NCCS(=O)(=O)N1CCN(c2ccc(F)cc2)CC1,0.2,0.5,54.4*,-2.3
COC(=O)CCC(=O)OC1(C)C(=O)C=C2C=C(C3CC3)N(CCCCO)C=C2C1=O (configuration not stated),0.8,32.3*,1.8,12.5
O=C(N[C@@H]1CC[C@@H](CCNS(=O)(=O)c2ccc(Cl)cc2)O[C@H]1CO)c1cnccn1,nt,-13.5,nt,nt
Cc1cccc(C(CC(=O)NCc2ccco2)c2ccccc2)c1O (configuration not stated),-0.5,-1.9,+,-0.5
O=C(NCC(F)(F)F)[C@H]1[C@H](CO)[C@H]2Cn3c(cccc3=O)[C@H]2N1C(=O)c1ccccc1F,nt,-31.3,nt,nt
C#CCOCCOCCOCCNc1nc(N2CCN(C(=O)[C@H]([C@@H](C)CC)n3cc([C@@H](N)CO)nn3)CC2)nc(N2CCN(C(=O)[C@H](CCCCN)n3cc([C@@H](N)C(C)CC)nn3)CC2)n1 (some centres not stated),1.0,27.2,-1.6,-5.6
COc1ccc(NC(=O)N[C@@H]2CC[C@@H](CCNS(=O)(=O)c3ccccc3F)O[C@@H]2CO)cc1,nt,-0.6,nt,nt
O=C(Cc1ccncc1)NCC[C@H]1CC[C@@H](NC(=O)C2CCC2)[C@H](CO)O1,nt,-4.5,nt,nt
SMILES,CAL PDZ FP-1,ARNT-TACC3 inh,CAL PDZ FP-2,DYRK1A inh
COc1ccccc1CNC(=O)COC(=O)c1cccnc1SCC(=O)NCc1ccccc1OC,-5.8,-2.5,83.3*,0.0
CCCCC(=O)Nc1ccc(N2CCN(C(=O)CC)CC2)cc1,-0.3,-9.6,nt,0.5
O=C(NCCCn1ccnc1)C(=O)NC1CCCCC1,-0.9,1.1,3.2,nt
Brc1ccc(CNCC2CCCO2)cc1 (configuration not stated),-0.3,-8.7,-1.7,5.0
Cc1ccc(-c2nc3ccc([N+](=O)[O-])cc3[nH]2)cc1,-0.7,7.4,nt,31.3
CCCCC(=O)NC(c1ccccc1Cl)c1ccc2cccnc2c1O (configuration not stated),-0.2,5.9,58.3*,0.5
COc1cccc(/C=N/NC(=O)CSc2cccc3cccnc23)c1,-1.9,95.9*,nt,-3.5
